# How the values were obtained:
# Format in all cases: functional
# [1] = test system: HL-60(TB); assay: Growth inhibition of human HL-60(TB) cells after 48 hrs by sulforhodamine B assay; conditions: HL-60, 48 h; for TGI: read-out: pTGI (converted)
# Summary of the method: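 Tested only on compounds active in a three-line prescreen, in the NCI 60-human-tumour-cell-line panel over a 5-log dose range. Values come from dose–response curves as log10 molar GI50, the concentration inhibiting 50% net cell growth. Log10 TGI (total growth inhibition) and log10 LC50 (50% net cell death) were derived too. Mean graph midpoints include insensitive lines at the highest concentration tested.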
# [2] = test system: EKVX; assay: Growth inhibition of human EKVX cells after 48 hrs by sulforhodamine B assay
# Summary of the method: (§1)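 NCI 60-human-tumor-cell-line panel, with compounds tested over a 5-log dose range. Values are taken from dose-response curves as log10 molar concentrations: GI50 is 50% net growth inhibition, TGI is total growth inhibition, and LC50 is 50% net cell death.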
# [3] = test system: SW-620; assay: Growth inhibition of human SW620 cells after 48 hrs by sulforhodamine B assay; conditions: SW-620, 48 h; for CC50: read-out: pLC50 (the source's name) (converted); for TGI: read-out: pTGI (converted)
# Summary of the method: (§2)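 Run in the NCI 60-human-tumour-cell-line panel, tested over a 5-log dose range. Dose–response curves gave three values per cell line, each as a log10 molar concentration: GI50 (50% inhibition of net cell growth), TGI (total inhibition of net growth) and LC50 (50% net cell death). The mean graph midpoint is the arithmetic mean over all lines, with insensitive lines entered at the highest concentration tested.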
# [4] = test system: Malme-3M; assay: Growth inhibition of human MALME-3M cells after 48 hrs by sulforhodamine B assay; conditions: for CC50: read-out: pLC50 (the source's name) (converted); for TGI: read-out: pTGI (converted); summary of the method: as §1
# [5] = test system: NCI/ADR-RES; assay: Growth inhibition of human NCI/ADR-RES cells after 48 hrs by sulforhodamine B assay; conditions: for CC50: read-out: pLC50 (the source's name) (converted); for TGI: read-out: pTGI (converted); summary of the method: as §1
# [6] = test system: SN12C; assay: Growth inhibition of human SN12C cells after 48 hrs by sulforhodamine B assay; conditions: for CC50: read-out: pLC50 (the source's name) (converted); for TGI: read-out: pTGI (converted); summary of the method: as §2
# [7] = test system: SF-539; assay: Growth inhibition of human SF539 cells after 48 hrs by sulforhodamine B assay; conditions: SF-539, 48 h; for TGI: read-out: pTGI (converted); summary of the method: as §1
# [8] = test system: SR; assay: Growth inhibition of human SR cells after 48 hrs by sulforhodamine B assay; summary of the method: as §2
# [9] = test system: LOX IMVI; assay: Growth inhibition of human LOXIMVI cells after 48 hrs by sulforhodamine B assay; summary of the method: as §1
# [10] = test system: UACC-62; assay: Growth inhibition of human UACC62 cells after 48 hrs by sulforhodamine B assay; conditions: UACC-62, 48 h; for CC50: read-out: pLC50 (the source's name) (converted); for TGI: read-out: pTGI (converted); summary of the method: as §2
# [11] = test system: HCT-15; assay: Growth inhibition of human HCT15 cells after 48 hrs by sulforhodamine B assay; conditions: HCT-15, 48 h; summary of the method: as §1
# [12] = test system: RXF 393; assay: Growth inhibition of human RXF393 cells after 48 hrs by sulforhodamine B assay; conditions: RXF 393, 48 h; for CC50: read-out: pLC50 (the source's name) (converted); for TGI: read-out: pTGI (converted); summary of the method: as §1
# [13] = Growth inhibition of human […] cells after 48 hrs by sulforhodamine B assay; conditions: for TGI: read-out: pTGI (converted); summary of the method: as §1
# [14] = test system: A498; assay: Growth inhibition of human A498 cells after 48 hrs by sulforhodamine B assay; conditions: A498, 48 h; for CC50: read-out: pLC50 (the source's name) (converted); for TGI: read-out: pTGI (converted); summary of the method: as §1
# [15] = test system: CCRF-CEM; assay: Growth inhibition of human CCRF-CEM cells after 48 hrs by sulforhodamine B assay; conditions: for TGI: read-out: pTGI (converted); summary of the method: as §1
# [16] = test system: K562; assay: Growth inhibition of human K562 cells after 48 hrs by sulforhodamine B assay; conditions: K562, 48 h; for TGI: read-out: pTGI (converted); summary of the method: as §1
# [17] = test system: SK-MEL-28; assay: Growth inhibition of human SK-MEL-28 cells after 48 hrs by sulforhodamine B assay; conditions: SK-MEL-28, 48 h; for CC50: read-out: pLC50 (the source's name) (converted); for TGI: read-out: pTGI (converted); summary of the method: as §1
# [18] = test system: NCI-H226; assay: Growth inhibition of human NCI-H226 cells after 48 hrs by sulforhodamine B assay; conditions: NCI-H226, 48 h; for TGI: read-out: pTGI (converted); summary of the method: as §1
# [19] = test system: HCT-116; assay: Growth inhibition of human HCT116 cells after 48 hrs by sulforhodamine B assay; conditions: HCT-116, 48 h; for TGI: read-out: pTGI (converted); summary of the method: as §1
# [20] = test system: SK-MEL-2; assay: Growth inhibition of human SK-MEL-2 cells after 48 hrs by sulforhodamine B assay; conditions: SK-MEL-2, 48 h; for CC50: read-out: pLC50 (the source's name) (converted); for TGI: read-out: pTGI (converted); summary of the method: as §1
# [21] = test system: NCI-H23; assay: Growth inhibition of human NCI-H23 cells after 48 hrs by sulforhodamine B assay; conditions: NCI-H23, 48 h; for TGI: read-out: pTGI (converted); summary of the method: as §1
# [22] = test system: T47D; assay: Growth inhibition of human T47D cells after 48 hrs by sulforhodamine B assay; conditions: for CC50: read-out: pLC50 (the source's name) (converted); for TGI: read-out: pTGI (converted); summary of the method: as §2
# [23] = test system: DU-145; assay: Growth inhibition of human DU145 cells after 48 hrs by sulforhodamine B assay; conditions: DU-145, 48 h; for CC50: read-out: pLC50 (the source's name) (converted); for TGI: read-out: pTGI (converted); summary of the method: as §1
# [24] = test system: A549; assay: Growth inhibition of human A549 cells after 48 hrs by sulforhodamine B assay; conditions: A549, 48 h; for TGI: read-out: pTGI (converted); summary of the method: as §1
# [25] = test system: M14; assay: Growth inhibition of human M14 cells after 48 hrs by sulforhodamine B assay; conditions: M14, 48 h; for CC50: read-out: pLC50 (the source's name) (converted); for TGI: read-out: pTGI (converted); summary of the method: as §1
smiles,measurement,setting,value
Nc1cc(N)c2nc(-c3ccccc3)c(NCc3ccc(Cl)c(Cl)c3)nc2c1,GI50,[1],1.82 µM
same,LC50,[1],> 100 µM
same,TGI,[1],7.94 µM
same,GI50,[2],11 µM
same,LC50 (50% net cell kill),[2],> 100 µM
same,TGI,[2]; read-out: pTGI (converted),38.9 µM
same,GI50,[3],3.24 µM
same,CC50,[3],> 100 µM
same,TGI,[3],9.77 µM
same,GI50,[4],3.39 µM
same,CC50,[4],50.1 µM
same,TGI,[4],13.8 µM
same,GI50,[5],17.4 µM
same,CC50,[5],> 100 µM
same,TGI,[5],45.7 µM
same,GI50,[6],6.03 µM
same,CC50,[6],87.1 µM
same,TGI,[6],24 µM
same,GI50,[7],4.57 µM
same,LC50,[7],83.2 µM
same,TGI,[7],18.6 µM
same,GI50,[8],1.62 µM
same,LC50 (concentration giving 50% net cell death),[8],> 100 µM
same,TGI,[8]; read-out: pTGI (converted),6.03 µM
same,GI50,[9],2.14 µM
same,GI50,[10],14.1 µM
same,CC50,[10],67.6 µM
same,TGI,[10],30.9 µM
same,GI50,[11],4.68 µM
same,LC50,[11],> 100 µM
same,TGI,[11]; read-out: pTGI (converted),> 100 µM
same,GI50,[12],3.09 µM
same,CC50,[12],> 100 µM
same,TGI,[12],17 µM
same,GI50,[13],1.66 µM
same,LC50,[13],8.32 µM
same,TGI,[13],3.72 µM
same,GI50,[14],17.4 µM
same,CC50,[14],60.3 µM
same,TGI,[14],32.4 µM
same,GI50,[15],0.132 µM
same,LC50,[15],17.4 µM
same,TGI,[15],1.82 µM
same,GI50,[16],3.09 µM
same,LC50,[16],> 100 µM
same,TGI,[16],17.8 µM
same,GI50,[17],18.6 µM
same,CC50,[17],93.3 µM
same,TGI,[17],41.7 µM
same,GI50,[18],22.4 µM
same,LC50,[18],95.5 µM
same,TGI,[18],46.8 µM
same,GI50,[19],11.5 µM
same,LC50 (concentration causing 50% net cell death),[19],50.1 µM
same,TGI,[19],24 µM
same,GI50,[20],1.91 µM
same,CC50,[20],9.55 µM
same,TGI,[20],4.27 µM
same,GI50,[21],14.1 µM
same,LC50 (50% net cell kill concentration),[21],55 µM
same,TGI,[21],27.5 µM
same,GI50,[22],19.5 µM
same,CC50,[22],> 100 µM
same,TGI,[22],55 µM
same,GI50,[23],16.2 µM
same,CC50,[23],69.2 µM
same,TGI,[23],33.1 µM
same,GI50,[24],10.7 µM
same,LC50,[24],69.2 µM
same,TGI,[24],27.5 µM
same,GI50,[25],15.8 µM
same,CC50,[25],75.9 µM
same,TGI,[25],34.7 µM
COc1ccc(Sc2nc3cc(N)cc(N)c3nc2-c2ccccc2)cc1,GI50,[1],4.27 µM
same,LC50,[1],> 100 µM
same,TGI,[1],> 100 µM
same,GI50,[3],26.3 µM
same,CC50,[3],> 100 µM
same,TGI,[3],> 100 µM
same,GI50,[4],33.1 µM
same,CC50,[4],> 100 µM
same,TGI,[4],95.5 µM
same,GI50,[5],> 100 µM
same,CC50,[5],> 100 µM
same,TGI,[5],> 100 µM
same,GI50,[6],6.03 µM
same,CC50,[6],87.1 µM
same,TGI,[6],24 µM
same,GI50,[7],10 µM
same,LC50,[7],> 100 µM
same,TGI,[7],> 100 µM
same,GI50,[9],51.3 µM
same,LC50,[9],> 100 µM
same,TGI,[9]; read-out: pTGI (converted),> 100 µM
same,GI50,[10],38 µM
same,CC50,[10],> 100 µM
same,TGI,[10],> 100 µM
same,GI50,[12],3.09 µM
same,CC50,[12],> 100 µM
same,TGI,[12],17 µM
same,GI50,[13],3.98 µM
same,LC50,[13],> 100 µM
same,TGI,[13],85.1 µM
same,GI50,[14],17.4 µM
same,CC50,[14],60.3 µM
same,TGI,[14],32.4 µM
same,GI50,[15],2.29 µM
same,LC50,[15],> 100 µM
same,TGI,[15],8.32 µM
same,GI50,[16],9.77 µM
same,LC50,[16],> 100 µM
same,TGI,[16],> 100 µM
same,GI50,[17],24.5 µM
same,CC50,[17],> 100 µM
same,TGI,[17],> 100 µM
same,LC50,[18],> 100 µM
same,TGI,[18],> 100 µM
same,GI50,[19],14.8 µM
same,LC50 (concentration causing 50% net cell death),[19],> 100 µM
same,TGI,[19],> 100 µM
same,CC50,[20],> 100 µM
same,TGI,[20],> 100 µM
same,GI50,[21],> 100 µM
same,LC50 (50% net cell kill concentration),[21],> 100 µM
same,TGI,[21],> 100 µM
same,GI50,[22],> 100 µM
same,CC50,[22],> 100 µM
same,TGI,[22],> 100 µM
same,GI50,[23],16.2 µM
same,CC50,[23],69.2 µM
same,TGI,[23],33.1 µM
same,GI50,[24],42.7 µM
same,LC50,[24],> 100 µM
same,TGI,[24],> 100 µM
same,GI50,[25],> 100 µM
same,CC50,[25],> 100 µM
same,TGI,[25],> 100 µM
